NOD2-RIPK2 inh: inhibitors of human NOD2-RIPK2 interaction; O43353; CHO BLA complementation NOD2-RIPK2, CCF4 ratio; inhibition, % at 4.98 µM; actives 0.38% (n = 360,000); in the data active = inhibition above about 21%
SR-BI HDL uptake: inhibitors of mouse SR-BI mediated HDL lipid uptake; actives 0.96% (n = 320,000); AID 488896; ldlA[mSR-BI] CHO cells, DiI-HDL uptake fluorescence, 3 h; inhibition, % at 12.5 µM;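 active = mean replicate inhibition of at least 70% and a set share of replicates each scoring 70 or more; inconclusive = meets just one of the two criteria; inactive = fails both criteria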
SR-BI uptake up: SR-BI HDL lipid transfer activation | CHO ldlA[mSR-BI] cells, DiI-HDL uptake fluorescence, 3 h; 100 = double the neutral-control signal | activation, % at 12.5 µM | actives 0.096% (n = 320,000);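 active = mean replicate activation of at least 60% and every replicate at or above 60%; inconclusive = mean or all-replicate condition met, but not both; inactive = mean below 60% and not all replicates reaching 60%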
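Test system: SR-BI-overexpressing, LDLR-lacking CHO cells. Measured by: DiI fluorescence, bottom read. Medium: Ham's F12 with 0.5% BSA, HEPES 25 mM, pH 7.4. Timing: 3 h uptake period with compound, 37 °C.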
TLR4-MyD88 BLA: blocks binding of human TLR4 to MyD88. O00206+Q99836. HeLa CL3-4 TLR4/MyD88 BLA complementation, FRET ratio. inhibition, % at 8.4 µM. actives 0.18% (n = 200,000). AID 861; in the data active = inhibition above about 25%
TLR9-MyD88 block: TLR9-MyD88 interaction inhibition. Q9NR96+Q99836. CHO BLA complementation TLR9-MyD88, CCF4 FRET ratio. inhibition, % at 4.98 µM. actives 0.21% (n = 340,000);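 active = inhibition above the mean over all tested compounds plus 3 SD, cut at about 21% in these data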
Hep lipid drop: hepatic lipid droplet formation modulation; AML12 mouse hepatocytes, oleate lipid droplets, BODIPY imaging; inhibition, % at 6.5 µM; actives 0.4% (n = 240,000); AID 1656;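 active = lipid droplet intensity inhibited by at least 50%, with more than 500 cells counted; inconclusive = wells with under 300 cells, treated as cytotoxic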
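Material – mouse AML12 hepatocyte cell line, fixed after treatment · Compound dosing – one dose, 6.5 µM compound · Times – compound with oleate, overnight · Measured by – Image-based BODIPY and DAPI two-channel analysis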
A number is an active result; n = inactive; u = inconclusive; x = not tested or not shown. Hits are enriched below; roughly 1.6% of the tested compounds scored in any of these assays.

SMILES	NOD2-RIPK2 inh	SR-BI HDL uptake	SR-BI uptake up	TLR4-MyD88 BLA	TLR9-MyD88 block	Hep lipid drop
CCn1c(C)c(/C=N/Nc2nc3ccccc3s2)c2ccccc21	n	112.4	n	n	n	x
Cc1ccc(/C=C/c2nc3ccccc3s2)s1	n	101.3	n	n	n	n
C/C(=N/NC(=O)c1ccncc1)c1ccc(NC(=O)c2ccc(Cl)cc2Cl)cc1	n	n	n	x	n	n
COc1ccc(C(=O)N2CCC2(C)C(=O)NC(C)C)c(OC)c1 (stereo unspecified)	n	x	x	x	x	x
COc1ccc(-c2cc(C(F)(F)F)n3nc(C(=O)N4CCCCC4)cc3n2)cc1	n	n	n	n	n	x
Nc1nonc1-n1nnc(C(=O)N/N=C/c2ccc(OCc3ccccc3F)cc2)c1CNc1ccccc1	n	n	n	x	n	n
CC1=CC=CC2=NC(=O)CC(C)(C(=O)O)N12 (stereo unspecified)	n	n	n	n	n	n
Cc1ccccc1-n1c(SCC(=O)N/N=C/C=C/c2ccccc2[N+](=O)[O-])nc2ccccc2c1=O	n	78.7	n	n	n	n
COc1ccc(OC)c(/C=N/NC(=O)c2cc3c(OC)c(OC)ccc3[nH]2)c1	n	71.9	n	n	n	n
COc1ccc(-c2cc(=O)oc3c(C)c(OC(C)C(=O)NCc4ccccn4)ccc23)cc1 (stereo unspecified)	n	77	n	x	n	n
S=C(Nc1ccc(Cl)cc1)c1nc2ccccc2[nH]1	n	123.3	n	n	n	n
COc1ccc(/C=C/C(=O)Nc2cccc(N3CCOCC3)c2)cc1OC	n	75.6	n	n	n	n
O=C(CSC1=NNC(c2ccccn2)S1)Nc1ccc(C(F)(F)F)cc1 (stereo unspecified)	n	94.7	n	x	n	n
CC(=O)Nc1cccc(C(=O)N2CCC(n3nccc3NC(=O)CC(C)C)CC2)c1	n	n	n	x	n	n
O=C(/C=C/c1ccc2c(c1)OCO2)Nc1nc(-c2ccccc2)cs1	n	n	n	n	n	x
O=C(COC(=O)CNC(=O)c1ccc(Cl)cc1Cl)NCc1ccco1	n	n	89.0	x	n	x
O=C(CN(c1cccc(Br)c1)S(=O)(=O)c1ccccc1)N/N=C/c1cc([N+](=O)[O-])ccc1O	n	124	n	x	x	x
Cc1ccc(C(=O)c2cc([N+](=O)[O-])ccc2N2CCOCC2)c(C)c1	n	81	n	n	n	x
Cc1cccc(NC(=O)CSc2nc3ccccc3c(=O)n2CC2CCCO2)c1 (stereo unspecified)	n	79.9	n	x	n	x
O=C1CSC(=Nc2cccc([N+](=O)[O-])c2)N1	n	n	n	x	n	n
CC1(O)CC(c2ccc(Cl)cc2)=NN1C(=O)c1ccc([N+](=O)[O-])cc1 (stereo unspecified)	n	89.1	n	n	n	n
COc1ccc(/C=C/C(=O)OCC(=O)NC(C)CCc2ccccc2)cc1OC (stereo unspecified)	n	n	n	x	n	x
COc1cc(C(=O)Nc2ccc(NC(=O)c3ccco3)nc2)cc(OC)c1OC	n	72	n	n	n	x
O=C(CN1C(=O)c2cccc3cccc1c23)N1CCN(Cc2ccc3c(c2)OCO3)CC1	n	n	n	n	n	n
Cn1c(=O)c(NCCO)c2c3c(cccc31)C(=O)c1ccccc1-2	n	n	n	n	n	n
SMILES	NOD2-RIPK2 inh	SR-BI HDL uptake	SR-BI uptake up	TLR4-MyD88 BLA	TLR9-MyD88 block	Hep lipid drop
O=C(O)CCCNC(=O)c1cccc(C(=O)NCCCC(=O)O)n1	n	n	n	n	n	n
CCOC(=O)Nc1c(O)ccc2oc(C)c(-c3ccccc3)c12	n	n	n	n	n	n
C1CC(=NN=C2CCSCC2)CCS1	n	n	n	x	n	x
CCOc1ccc(-c2c(C(=O)N/N=C/c3ccc(C)cc3)nnn2-c2nonc2N)cc1	n	n	n	x	n	n
COc1ccc(NC(=O)c2cc(-c3cc(F)ccc3OC)n[nH]2)cn1	n	x	x	x	x	x
CCc1ccccc1NC(=O)CN1CCN(CC(=O)Nc2cc(C)ccc2OC)CC1	n	n	n	x	n	n
S=c1[nH]nc([C@@H]2C[C@H]2c2ccccc2)n1-c1ccccc1Cl	n	n	n	x	n	n
COc1ccc(OC)c(NC(=O)c2cc(S(=O)(=O)NCc3ccco3)ccc2F)c1	n	83	n	n	n	x
Cc1cc(NC(=O)/C=C/c2ccccc2Cl)n(-c2nc3ccccc3[nH]2)n1	n	95.5	n	n	n	n
COc1cccc(-n2c(N)cc(=O)nc2SCC(=O)N2CCN(c3ccccc3)CC2)c1	n	n	n	x	n	n
COc1ccccc1N1C(=NC(=O)CCc2ccccc2)SC2CS(=O)(=O)CC21 (stereo unspecified)	n	n	n	x	n	n
CCOC(=O)c1ccc(N=C2C(=S)N(c3ccc(C(=O)OCC)cc3)C(=N)N2/N=C/c2ccccc2)cc1	n	76	n	n	n	n
COc1cc(NC(=O)c2onc(C)c2Cl)cc(OC)c1OC	n	n	n	x	n	n
CCOc1ccc(C(C)=O)cc1COC(=O)c1ccc2c(c1)NC(=O)CS2	n	80.1	n	x	n	x
CC1C(=O)C(C)C(c2cc(Br)ccc2O)NC1c1cc(Br)ccc1O (stereo unspecified)	n	83	n	x	n	x
Cc1cc(N/N=C/c2ccc(O)cc2O)nc(-c2ccccc2O)n1	n	114	n	n	n	n
CC(C)C[C@H]1COc2cc(N3CCC[C@@H]3CO)ccc2S(=O)(=O)N1	n	x	x	x	x	x
Cc1nn(-c2ccccc2)c2nc(-c3cccs3)cc(C(=O)NN)c12	n	84	n	n	n	n
COc1ccc2c(c1)c(CC(=O)Nc1cc(C)ccc1C)c(C)n2C(=O)c1ccc(Cl)cc1	n	n	n	n	n	68.4
NC(=S)NN=C1C2CC3CC(C2)CC1C3	n	79	n	n	n	n
CC1=C(C)/C(=N\OS(=O)(=O)c2ccccc2)C=CC1=O	76	87	n	n	n	n
COc1ccc(/C=C/C(=O)Nc2ccc(N3CCOCC3)cc2)cc1	n	n	n	n	n	n
COc1ccccc1/C=N/NC(=O)c1cccc(NC(=O)c2ccccc2C)c1	n	74.9	n	x	n	n
O=C(O)C1CCCCN1C(=O)c1ccc(S(=O)(=O)N2CCCCCC2)cc1 (stereo unspecified)	n	n	n	x	n	x
CC(C)(C)NC(=O)CSc1ncnc2c1nnn2Cc1ccccc1Cl	n	n	n	n	n	x
COc1ccc(N2CCN(C(=O)NCc3ccc(OC)c(Cl)c3)CC2)cc1	n	n	n	n	n	n
COc1ccc(-c2nnc(-c3cc(OC)c(OC)c(OC)c3)o2)cc1OC	n	76	n	n	n	n
CCOc1ccc(-c2c(C(=O)N/N=C/c3sccc3C)nnn2-c2nonc2N)cc1	n	86.6	n	x	n	n
